Test results as given in ChEMBL document CHEMBL1649560, “Beta-lactamase-mediated beta-lactam resistance in Campylobacter species: prevalence of Cj0299 (bla OXA-61) and evidence for a novel beta-Lactamase in C. jejuni” (2009).
Converted amounts (≈) assume the structure as drawn.

Tested on: Campylobacter jejuni
Test: Antibacterial activity against bla gene-negative and nitrocefin reaction-positive beta-lactamase harboring Campylobacter jejuni isolate P854 by NCCLS agar doubling dilution method
Format: functional
Outline: (§1)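 MICs of β-lactams by agar doubling dilution following the NCCLS (CLSI) Campylobacter Working Group procedure, with C. jejuni NCTC 11168 and C. coli NCTC 11366 as controls. Isolates were from UK poultry flocks. β-Lactamase status was set by Cj0299 PCR (281-bp amplimer) and by a nitrocefin colour change of sonicated lysate within 5 min, or within 30 min on repeat.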

Row | SMILES | MIC [µg/mL]
1 | C[C@H]1[C@H](NC(=O)/C(=N\OC(C)(C)C(=O)O)c2csc(N)n2)C(=O)N1S(=O)(=O)O [AZTREONAM] | 4 (≈ 9.19 µM)

Tested on: Campylobacter coli
Test: Antibacterial activity against bla gene-positive and nitrocefin reaction-positive beta-lactamase harboring Campylobacter coli isolate P321 by NCCLS agar doubling dilution method
Format: functional
Outline: as §1

Row | SMILES | MIC [µg/mL]
2 | C[C@H]1[C@H](NC(=O)/C(=N\OC(C)(C)C(=O)O)c2csc(N)n2)C(=O)N1S(=O)(=O)O [AZTREONAM] | > 128

Tested on: Campylobacter jejuni
Test: Antibacterial activity against bla gene-positive and nitrocefin reaction-negative beta-lactamase harboring Campylobacter jejuni isolate P1698 by NCCLS agar doubling dilution method
Format: functional
Outline: as §1

Row | SMILES | MIC [µg/mL]
3 | C[C@H]1[C@H](NC(=O)/C(=N\OC(C)(C)C(=O)O)c2csc(N)n2)C(=O)N1S(=O)(=O)O [AZTREONAM] | 128 (≈ 294 µM)

Tested on: Campylobacter coli
Test: Antibacterial activity against bla-positive and beta-lactamase-weakly positive Campylobacter coli isolate P1627 by NCCLS agar doubling dilution method
Format: functional
Outline: (§2)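 MICs by agar doubling dilution per the NCCLS (now CLSI) Campylobacter Working Group method. Isolates came from UK chicken flocks (feces, ceca or farm environment), 2000–2006. C. jejuni NCTC 11168 and C. coli NCTC 11366 served as control strains. The ampicillin resistance cutoff was 8 μg/ml; BSAC/CLSI Enterobacteriaceae guidelines were used for other agents.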

Row | SMILES | MIC [µg/mL]
4 | C[C@H]1[C@H](NC(=O)/C(=N\OC(C)(C)C(=O)O)c2csc(N)n2)C(=O)N1S(=O)(=O)O [AZTREONAM] | > 128

Tested on: Campylobacter jejuni
Test: Antibacterial activity against bla gene-negative and nitrocefin reaction-negative beta-lactamase harboring Campylobacter jejuni isolate P850 by NCCLS agar doubling dilution method
Format: functional
Outline: as §1

Row | SMILES | MIC [µg/mL]
5 | C[C@H]1[C@H](NC(=O)/C(=N\OC(C)(C)C(=O)O)c2csc(N)n2)C(=O)N1S(=O)(=O)O [AZTREONAM] | > 32

Tested on: Campylobacter jejuni
Test: Antibacterial activity against bla gene-positive and nitrocefin reaction-positive beta-lactamase harboring Campylobacter jejuni isolate P1618 by NCCLS agar doubling dilution method
Format: functional
Outline: as §1

Row | SMILES | MIC [µg/mL]
6 | C[C@H]1[C@H](NC(=O)/C(=N\OC(C)(C)C(=O)O)c2csc(N)n2)C(=O)N1S(=O)(=O)O [AZTREONAM] | 64 (≈ 147 µM)

Tested on: Campylobacter jejuni
Test: Antibacterial activity against bla gene-positive and nitrocefin reaction-positive beta-lactamase harboring Campylobacter jejuni isolate P338 by NCCLS agar doubling dilution method
Format: functional
Outline: as §2

Row | SMILES | MIC [µg/mL]
7 | C[C@H]1[C@H](NC(=O)/C(=N\OC(C)(C)C(=O)O)c2csc(N)n2)C(=O)N1S(=O)(=O)O [AZTREONAM] | 128 (≈ 294 µM)

Tested on: Campylobacter jejuni
Test: Antibacterial activity against bla gene-positive and nitrocefin reaction-positive beta-lactamase harboring Campylobacter jejuni isolate P316 by NCCLS agar doubling dilution method
Format: functional
Outline: as §2

Row | SMILES | MIC [µg/mL]
8 | C[C@H]1[C@H](NC(=O)/C(=N\OC(C)(C)C(=O)O)c2csc(N)n2)C(=O)N1S(=O)(=O)O [AZTREONAM] | > 128

Tested on: Campylobacter coli
Test: Antibacterial activity against bla gene-positive and nitrocefin reaction-positive beta-lactamase harboring Campylobacter coli isolate P1826 by NCCLS agar doubling dilution method
Format: functional
Outline: as §1

Row | SMILES | MIC [µg/mL]
9 | C[C@H]1[C@H](NC(=O)/C(=N\OC(C)(C)C(=O)O)c2csc(N)n2)C(=O)N1S(=O)(=O)O [AZTREONAM] | 32 (≈ 73.5 µM)

Tested on: Campylobacter jejuni
Test: Antibacterial activity against bla gene-negative and nitrocefin reaction-negative beta-lactamase harboring Campylobacter jejuni isolate P835 by NCCLS agar doubling dilution method
Format: functional
Outline: as §1

Row | SMILES | MIC [µg/mL]
10 | C[C@H]1[C@H](NC(=O)/C(=N\OC(C)(C)C(=O)O)c2csc(N)n2)C(=O)N1S(=O)(=O)O [AZTREONAM] | 128 (≈ 294 µM)

Tested on: Campylobacter jejuni
Test: Antibacterial activity against bla gene-positive and nitrocefin reaction-positive beta-lactamase harboring Campylobacter jejuni isolate P790 by NCCLS agar doubling dilution method
Format: functional
Outline: as §2

Row | SMILES | MIC [µg/mL]
11 | C[C@H]1[C@H](NC(=O)/C(=N\OC(C)(C)C(=O)O)c2csc(N)n2)C(=O)N1S(=O)(=O)O [AZTREONAM] | > 128

Tested on: Campylobacter coli
Test: Antibacterial activity against Campylobacter coli by NCCLS agar doubling dilution method
Format: functional
Outline: (§3)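 MICs by agar doubling dilution following the NCCLS (CLSI) Campylobacter Working Group procedure, applied to ampicillin- and amoxicillin-resistant isolates from UK chicken flocks (2000–2006). C. jejuni NCTC 11168 and C. coli NCTC 11366 served as control strains. Resistance was called at an ampicillin cutoff of 8 μg/ml. Other agents were judged against Enterobacteriaceae guidelines (BSAC, CLSI).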

Row | SMILES | MIC50 [µg/mL] | MIC90 [µg/mL]
12 | C[C@H]1[C@H](NC(=O)/C(=N\OC(C)(C)C(=O)O)c2csc(N)n2)C(=O)N1S(=O)(=O)O [AZTREONAM] | 64 (≈ 147 µM) | > 128

Tested on: Campylobacter jejuni
Test: Antibacterial activity against bla gene-positive and nitrocefin reaction-negative beta-lactamase harboring Campylobacter jejuni NCTC 11168 by NCCLS agar doubling dilution method
Format: functional
Outline: as §1

Row | SMILES | MIC [µg/mL]
13 | C[C@H]1[C@H](NC(=O)/C(=N\OC(C)(C)C(=O)O)c2csc(N)n2)C(=O)N1S(=O)(=O)O [AZTREONAM] | 64 (≈ 147 µM)

Tested on: Campylobacter jejuni
Test: Antibacterial activity against bla gene-positive and nitrocefin reaction-positive beta-lactamase harboring Campylobacter jejuni isolate P1650 by NCCLS agar doubling dilution method
Format: functional
Outline: as §1

Row | SMILES | MIC [µg/mL]
14 | C[C@H]1[C@H](NC(=O)/C(=N\OC(C)(C)C(=O)O)c2csc(N)n2)C(=O)N1S(=O)(=O)O [AZTREONAM] | 128 (≈ 294 µM)

Tested on: Campylobacter jejuni
Test: Antibacterial activity against Campylobacter jejuni by NCCLS agar doubling dilution method
Format: functional
Outline: as §3

Row | SMILES | MIC50 [µg/mL] | MIC90 [µg/mL]
15 | C[C@H]1[C@H](NC(=O)/C(=N\OC(C)(C)C(=O)O)c2csc(N)n2)C(=O)N1S(=O)(=O)O [AZTREONAM] | 64 (≈ 147 µM) | > 128

Tested on: Campylobacter jejuni
Test: Antibacterial activity against bla gene-positive and nitrocefin reaction-positive beta-lactamase harboring Campylobacter jejuni isolate P286 by NCCLS agar doubling dilution method
Format: functional
Outline: as §2

Row | SMILES | MIC [µg/mL]
16 | C[C@H]1[C@H](NC(=O)/C(=N\OC(C)(C)C(=O)O)c2csc(N)n2)C(=O)N1S(=O)(=O)O [AZTREONAM] | > 128

Tested on: Campylobacter jejuni
Test: Antibacterial activity against bla gene-positive and nitrocefin reaction-positive beta-lactamase harboring Campylobacter jejuni isolate P305 by NCCLS agar doubling dilution method
Format: functional
Outline: as §2

Row | SMILES | MIC [µg/mL]
17 | C[C@H]1[C@H](NC(=O)/C(=N\OC(C)(C)C(=O)O)c2csc(N)n2)C(=O)N1S(=O)(=O)O [AZTREONAM] | > 128

Tested on: Campylobacter jejuni
Test: Antibacterial activity against bla gene-positive and nitrocefin reaction-positive beta-lactamase harboring Campylobacter jejuni isolate P285 by NCCLS agar doubling dilution method
Format: functional
Outline: as §2

Row | SMILES | MIC [µg/mL]
18 | C[C@H]1[C@H](NC(=O)/C(=N\OC(C)(C)C(=O)O)c2csc(N)n2)C(=O)N1S(=O)(=O)O [AZTREONAM] | > 128

Tested on: Campylobacter jejuni
Test: Antibacterial activity against bla gene-negative and nitrocefin reaction-negative beta-lactamase harboring Campylobacter jejuni isolate P1962 by NCCLS agar doubling dilution method
Format: functional
Outline: as §1

Row | SMILES | MIC [µg/mL]
19 | C[C@H]1[C@H](NC(=O)/C(=N\OC(C)(C)C(=O)O)c2csc(N)n2)C(=O)N1S(=O)(=O)O [AZTREONAM] | 4 (≈ 9.19 µM)

Tested on: Campylobacter jejuni
Test: Antibacterial activity against bla gene-positive and nitrocefin reaction-positive beta-lactamase harboring Campylobacter jejuni isolate P1730 by NCCLS agar doubling dilution method
Format: functional
Outline: as §2

Row | SMILES | MIC [µg/mL]
20 | C[C@H]1[C@H](NC(=O)/C(=N\OC(C)(C)C(=O)O)c2csc(N)n2)C(=O)N1S(=O)(=O)O [AZTREONAM] | 32 (≈ 73.5 µM)

Tested on: Campylobacter jejuni
Test: Antibacterial activity against bla gene-negative and nitrocefin reaction-positive beta-lactamase harboring Campylobacter jejuni isolate P843 by NCCLS agar doubling dilution method
Format: functional
Outline: as §1

Row | SMILES | MIC [µg/mL]
21 | C[C@H]1[C@H](NC(=O)/C(=N\OC(C)(C)C(=O)O)c2csc(N)n2)C(=O)N1S(=O)(=O)O [AZTREONAM] | > 128

Tested on: Campylobacter jejuni
Test: Antibacterial activity against bla gene-positive and nitrocefin reaction-negative beta-lactamase harboring Campylobacter jejuni isolate P1699 by NCCLS agar doubling dilution method
Format: functional
Outline: as §1

Row | SMILES | MIC [µg/mL]
22 | C[C@H]1[C@H](NC(=O)/C(=N\OC(C)(C)C(=O)O)c2csc(N)n2)C(=O)N1S(=O)(=O)O [AZTREONAM] | < 1
